How the values were obtained:
HeLa [1] = experiment: Antiproliferative activity against human HeLa cells assessed as growth inhibition at 8 uM after 72 hrs by CCK-8 assay relative to control; format: functional; details: read-out: GI
A549 [2] = experiment: Cell cycle arrest in human A549 cells assessed as accumulation of cells at G0/G1 phase at 0.5 uM after 48 hrs by propidium iodide staining-based flow cytometry (reference value: 73.35%); format: functional
HeLa [3] = experiment: Antiproliferative activity against human HeLa cells assessed as decrease in cell viability after 72 hrs by CCK-8 assay; format: functional, cell-based
Procedure, shortened: (§1)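 Cells grown to 70–85% confluence (A375, A549, HCT116 in RPMI1640; HeLa, SMMC7721 in DMEM; 10% FBS, 37 °C, 5% CO2), seeded 4000/well, dosed after 12 h across a concentration range, incubated 72 h, then CCK-8 for 1 h; absorbance at 450 nm. IC50 as mean ± SD of three separate experiments.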

A549 [4] = experiment: Antiproliferative activity against human A549 cells assessed as growth inhibition at 2 uM after 72 hrs by CCK-8 assay relative to control; format: functional; details: A549, 72 h, read-out: GI
[5] = Clearance in ICR mouse at 4 mg/kg, iv after 0.08 to 24 hrs by LC-MS/MS analysis; format: ADME, organism-based; details: in vivo
Procedure, shortened: (§2)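 Male ICR mice (29.7~37.4 g), single iv dose 4 mg/kg in DMSO:40% SBE-β-CD 20:80 (v/v). Retro-orbital blood at 0.08–24 h into EDTA-K2 tubes; plasma protein-precipitated with acetonitrile containing internal standards, analysed by LC-MS/MS; n=3 per time point; noncompartmental analysis.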

A549 [6] = experiment: Induction of apoptosis in human A549 cells assessed as viable cells at 2 uM after 48 hrs by Annexin V-FITC/propidium iodide staining based flow cytometry (reference value: 98%); format: functional; details: A549, 48 h, read-out: Activity
Procedure, shortened: (§3)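 A549 seeded 4×10⁶ cells/well, dosed after 12 h with compound at various concentrations, harvested after 48 h. Resuspended in annexin-binding buffer, stained with Annexin V-FITC and propidium iodide for 15 min in the dark, analysed by flow cytometry; means of three separate experiments.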

Histone deacetylase = experiment: Inhibition of HDAC in human HeLa cell nuclear extract assessed as decrease in deacetylation of FLUOR DE LYS Green substrate preincubated for 10 mins followed by substrate addition and measured after 30 mins by fluorescence based assay; format: cell-free
A549 [7] = experiment: Induction of apoptosis in human A549 cells assessed as early apoptotic cells at 0.5 uM after 48 hrs by Annexin V-FITC/propidium iodide staining based flow cytometry (reference value: 1.19%); format: functional; procedure, shortened: as §3
A549 [8] = experiment: Cell cycle arrest in human A549 cells assessed as accumulation of cells at G2/M phase at 0.5 uM after 48 hrs by propidium iodide staining-based flow cytometry (reference value: 13.62%); format: functional
[9] = molecular target: T1, Protein deacetylase HDAC6 (Homo sapiens, UniProt Q9UBN7); experiment: Inhibition of recombinant human His tagged HDAC6 expressed in baculovirus infected insect cells assessed as decrease in deacetylation of FLUOR DE LYS SIRT1 substrate by measuring decrease in fluorescence preincubated for 10 mins followed by substrate addition and measured after 30 mins by fluorescence based assay
T1 sequence (Q9UBN7 whole entry): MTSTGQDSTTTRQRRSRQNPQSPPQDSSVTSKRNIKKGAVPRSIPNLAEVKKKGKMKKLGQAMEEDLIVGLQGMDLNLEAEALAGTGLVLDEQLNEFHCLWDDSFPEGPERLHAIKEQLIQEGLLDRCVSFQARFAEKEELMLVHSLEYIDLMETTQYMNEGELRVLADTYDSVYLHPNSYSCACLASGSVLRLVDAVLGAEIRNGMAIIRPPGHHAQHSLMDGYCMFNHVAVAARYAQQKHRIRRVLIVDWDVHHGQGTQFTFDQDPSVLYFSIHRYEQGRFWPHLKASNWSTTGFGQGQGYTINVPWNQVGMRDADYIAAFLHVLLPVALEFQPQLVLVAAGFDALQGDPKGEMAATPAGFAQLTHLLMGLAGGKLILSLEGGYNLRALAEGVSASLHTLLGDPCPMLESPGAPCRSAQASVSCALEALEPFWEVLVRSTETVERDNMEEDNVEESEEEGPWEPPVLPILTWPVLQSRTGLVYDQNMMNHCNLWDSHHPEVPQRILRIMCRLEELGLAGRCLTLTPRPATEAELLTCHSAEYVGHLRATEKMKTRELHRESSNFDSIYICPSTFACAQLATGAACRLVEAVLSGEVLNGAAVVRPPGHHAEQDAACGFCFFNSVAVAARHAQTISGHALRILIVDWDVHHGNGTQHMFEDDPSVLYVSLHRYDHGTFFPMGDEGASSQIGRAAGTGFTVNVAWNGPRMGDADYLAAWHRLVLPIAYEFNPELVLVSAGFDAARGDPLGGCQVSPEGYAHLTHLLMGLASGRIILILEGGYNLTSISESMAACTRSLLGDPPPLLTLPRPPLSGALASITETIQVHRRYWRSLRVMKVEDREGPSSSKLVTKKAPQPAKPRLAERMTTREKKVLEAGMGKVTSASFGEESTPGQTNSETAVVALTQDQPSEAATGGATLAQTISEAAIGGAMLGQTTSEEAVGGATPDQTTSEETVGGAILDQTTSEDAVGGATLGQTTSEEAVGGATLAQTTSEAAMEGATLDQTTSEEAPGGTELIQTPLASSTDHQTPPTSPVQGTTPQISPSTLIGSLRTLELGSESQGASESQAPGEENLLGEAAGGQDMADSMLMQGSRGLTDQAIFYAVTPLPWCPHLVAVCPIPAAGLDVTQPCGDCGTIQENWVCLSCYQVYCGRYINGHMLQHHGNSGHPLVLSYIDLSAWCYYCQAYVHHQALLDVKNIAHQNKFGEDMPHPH

A549 [10] = experiment: Cell cycle arrest in human A549 cells assessed as accumulation of cells at G0/G1 phase at 1 uM after 48 hrs by propidium iodide staining-based flow cytometry (reference value: 73.35%); format: functional
SMMC-7721 [11] = experiment: Antiproliferative activity against human SMMC7721 cells assessed as growth inhibition at 8 uM after 72 hrs by CCK-8 assay relative to control; format: functional; details: SMMC-7721, 72 h, read-out: GI
HCT-116 = experiment: Antiproliferative activity against human HCT116 cells assessed as growth inhibition at 2 uM after 72 hrs by CCK-8 assay relative to control; format: functional; details: HCT-116, 72 h, read-out: GI
A549 [12] = experiment: Cell cycle arrest in human A549 cells assessed as accumulation of cells at G2/M phase at 2 uM after 48 hrs by propidium iodide staining-based flow cytometry (reference value: 13.62%); format: functional
[13] = AUC (0 to infinity) in ICR mouse at 4 mg/kg, iv after 0.08 to 24 hrs by LC-MS/MS analysis; format: ADME, organism-based; design: dose 4 mg/kg, time infinity, route intravenous; details: in vivo; procedure, shortened: as §2
A-375 = experiment: Antiproliferative activity against human A375 cells assessed as growth inhibition at 8 uM after 72 hrs by CCK-8 assay relative to control; format: functional; details: A-375, 72 h, read-out: GI
SMMC-7721 [14] = experiment: Antiproliferative activity against human SMMC7721 cells assessed as decrease in cell viability after 72 hrs by CCK-8 assay; format: functional, cell-based; details: SMMC-7721, 72 h; procedure, shortened: as §1

IC50 (HeLa [3]) [µM] | clearance [5] [mL/min/kg] | IC50 (Histone deacetylase) [µM] | IC50 [9] [µM] | AUC(0-inf) [13] [ng·h/mL] | IC50 (SMMC-7721 [14]) [µM] | SMILES | inhibition of growth at 8 µM (HeLa [1]) [%] | Activity (A549 [2]) [%] | inhibition of growth at 2 µM (A549 [4]) [%] | viability at 2 µM (A549 [6]) [%] | Activity (A549 [7]) [%] | Activity (A549 [8]) [%] | Activity (A549 [10]) [%] | inhibition of growth at 8 µM (SMMC-7721 [11]) [%] | inhibition of growth at 2 µM (HCT-116) [%] | Activity (A549 [12]) [%] | inhibition of growth at 8 µM (A-375) [%]
3.8 | 76.3 | > 32 | > 32 | 874 | 1.75 | CCc1ccc(SCc2ccc(C(=O)Nc3ccccc3N)cc2)cc1 | 71 | 33.89 | 53.6 | 63.5 | 11 | 53.55 | 30.39 | 82.9 | 40.7 | 66.48 | 71.1
2.39 | 90.1 | > 32 | > 32 | 740 | 2.17 | COc1ccc(SCc2ccc(C(=O)Nc3ccccc3N)cc2)cc1 | 79.7 | 64.38 | 45.7 | 47.5 | 5.21 | 18.07 | 41.07 | 80.1 | 73.3 | 48.06 | 81.8

From ChEMBL document CHEMBL4396885, “Thioether-based 2-aminobenzamide derivatives: Novel HDAC inhibitors with potent in vitro and in vivo antitumor activity” (Eur J Med Chem, 2019)
